Compound activity deposited in PubChem by Broad Institute.
Only some compounds are listed: those with a hit (about 2.9% of all), similar ones and a draw of the others.
Statin myotox sup: suppressors of simvastatin-induced myotoxicity in C2C12 myotubes | AID 602340 | actives 0.78% (n = 330,000) | rescue of ATP level, % at 7.49 µM | ATP luminescence, 48 h; scaled: DMSO 0, geranylgeraniol control 100;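 active = mean ATP rescue above about 67%, or every replicate alone reaching that limit, limit read from the data, passing the limit was not always enough; inconclusive = no clear call, values can overlap the other calls; inactive = mean under the limit and some replicate under it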;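 note: myotubes were challenged with 10 µM simvastatin during compound exposure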
SIRT5 inh: sirtuin-5 (human) deacylase inhibition; Q9NXA8; Purified SirT5, succinyl-peptide AMC, trypsin-coupled fluorescence; inhibition, % at 15 µM; actives 1.1% (n = 330,000); AID 652115; in the data active = inhibition above about 15%; inconclusive = no clear call, values can overlap the other calls
Target sequence (Q9NXA8 whole entry, looked up): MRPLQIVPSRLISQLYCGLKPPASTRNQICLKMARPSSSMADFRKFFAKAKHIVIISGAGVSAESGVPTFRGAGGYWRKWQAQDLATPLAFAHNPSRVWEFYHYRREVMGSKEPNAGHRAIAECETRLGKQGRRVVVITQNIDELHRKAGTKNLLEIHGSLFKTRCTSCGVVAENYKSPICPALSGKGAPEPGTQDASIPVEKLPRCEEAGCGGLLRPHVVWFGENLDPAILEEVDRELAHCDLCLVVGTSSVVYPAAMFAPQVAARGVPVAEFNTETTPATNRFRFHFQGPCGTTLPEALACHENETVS
S100A4 MyoIIA: S100A4-myosin IIA interaction inhibition. P26447. S100A4/TAMRA-MyoIIA peptide fluorescence polarization. inhibition, % at 10.7 µM. actives 0.14% (n = 360,000);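 active = mean inhibition of at least 70% across replicates, with every replicate also reaching that level; inconclusive = mean inhibition reaches 70% but some replicates fall short; inactive = mean inhibition below 70%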
Target sequence (P26447 whole entry, looked up): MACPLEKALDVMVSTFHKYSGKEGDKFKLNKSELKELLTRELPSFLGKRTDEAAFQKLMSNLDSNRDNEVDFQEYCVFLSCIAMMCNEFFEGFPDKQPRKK
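Compound dosing: one dose per compound; test system: human S100A4 monomer with TAMRA-labelled myosin IIA peptide; probe or stimulus: TAMRA-labelled myosin IIA heavy-chain peptide probe, 5 nM; medium: HEPES buffer with Ca2+, pH 7.2; schedule: 5 min incubation before reading; benchmarks: neutral control DMSO, positive control TFP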
PGC1a acetyl inh: modulators of PGC1a acetylation. AID 651687. inhibition, % at 15.6 µM. U2OS PGC1a acetylation, AlphaScreen anti-acetyl-lysine; with virally co-expressed GCN5 acetyltransferase. actives 0.17% (n = 350,000);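 active = every replicate shows inhibition of at least 40%; inconclusive = mean inhibition at least 40% but some replicate below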;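 note: 0% = neutral control wells and 100% = positive control wells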
DENV2 CPE: inhibitors of DENV2 cytopathic effect. DENV2-infected cells, cytopathic effect rescue, plate reader. CPE inhibition, % at 9.99 µM. actives 1.7% (n = 350,000); in the data active = CPE inhibition above about 20%, passing the limit was not always enough; inconclusive = no clear call, values can overlap the other calls; tested in BHK-21 cells;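 note: 0% = median of neutral control wells and 100% = median of positive control wells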
* hit, by the source's call; ? = inconclusive; nt = not tested or not shown; ! = not active in a repeat.

SMILES | Statin myotox sup | SIRT5 inh | S100A4 MyoIIA | PGC1a acetyl inh | DENV2 CPE
COc1cc(CNC(=O)Nc2nc(C(N)Cc3ccc(Cl)cc3)cs2)cc(OC)c1OC (centres undefined) | -14 | nt | 2 | -1 | ?
CN1C(=O)c2cc(NC(=O)Cc3ccccc3)ccc2OC[C@H]2O[C@H](CC(=O)O)CC[C@@H]21 | 21 | -4 | -8 | 8 | 5
CCCCCCCCN1C(=O)[C@H](CC(=O)NCc2cccc3ccccc23)C[C@@]2(C(=O)OCC)CCC=C12 | nt | 16* | -7 | nt | 7
O=S(=O)(N[C@H]1CC[C@@H](CCn2cc(Cc3ccccc3)nn2)O[C@H]1CO)c1ccccc1F | 2 | 4 | -1 | -5 | ?
CCN1CCN(Cc2ccc(NC(=O)c3ccc(C)c(NC(=O)N4CCNC4=O)c3)cc2C(F)(F)F)CC1 | -7 | -9 | -1 | -6 | 120*!
CO[C@@H]1CN(C)C(=O)c2cc(NC(=O)CC(F)(F)F)ccc2OC[C@H](C)N(C(=O)C2CCOCC2)C[C@@H]1C | nt | nt | -39 | -9 | 26*
COC(=O)c1ccc(OC)c(OC2CCCC2)c1 | 5 | -2 | -2 | 89* | 4
C[C@@H]1CN([C@@H](C)CO)C(=O)c2cc(NC(=O)Nc3ccc(F)cc3)ccc2O[C@@H]1CN(C)S(=O)(=O)c1ccc(F)cc1 | -40 | 14 | 0 | -6 | -9
Cc1ccc(-c2nc3ccccc3n2C(C(=O)NC(C)(C)C)C2CC2)cc1 (centres undefined) | nt | nt | 6 | nt | 31*
CCN(CC)c1ccc(/C=N/N2CCN(Cc3ccc(C)cc3)CC2)c(O)c1 | 5 | 20* | 4 | 7 | -4
CCOc1ccc(N2Nc3n[nH]c(N)c3N2)cc1 | 3 | nt | nt | 13 | nt
CC(C)C[C@H]1CN(CCCC[C@@H]2CNC(=O)C(=O)N2Cc2ccccc2)C(=O)C(=O)N1Cc1ccccc1 | nt | -1 | 90* | nt | 17
O=C(Nc1ccccc1)C1=C[C@@H](c2ccc(C(F)(F)F)cc2)C[C@@H](OCCCCO)O1 | -10 | 2 | 2 | -14 | 46*!
Cc1cccc(C)c1NC(=O)CN(C)C(=O)c1ccccc1SCC(=O)N1CCCC1 | 1 | 16* | -5 | nt | 9
CC(C)CC#Cc1cnc2c(c1)C(=O)N([C@H](C)CO)C[C@H](C)[C@@H](CN(C)C(=O)Cc1ccccc1)O2 | 77* | 2 | 2 | 1 | 2
c1ccc(C[C@H]2CN=C(Nc3ccccc3)N2CC2CCCCC2)cc1 | -18 | 0 | 0 | -6 | -2
C/C=C/c1ccc(C2[C@H]3CNC[C@@H]2N3S(=O)(=O)c2ccccc2C)cc1 (some centres undefined) | nt | 2 | 101*! | 5 | 20*!
O=C(N1CCOCC1)[C@]1(CCS(=O)(=O)c2ccccc2)N=C(c2ccc(OCCCO)cc2)O[C@@H]1c1ccccc1 | nt | -3 | -4 | -17 | 23*
C[C@H](CO)N1C[C@H](C)[C@@H](CN(C)C(=O)C2CC2)Oc2cc(C#Cc3ccncc3)ccc2S1(=O)=O | -33 | 4 | ? | -8 | 8
COc1cccc(S(=O)(=O)N2CC[C@@H]3[C@@H](CO)Nc4ccc(-c5ccc(C#N)cc5)cc4[C@@H]32)c1 | 4 | nt | nt | 12 | 17
CN1c2ccc(Br)cc2[C@@H]2[C@@H](CCN2C(=O)C2CCCCC2)[C@@H]1CO | -13 | 3 | 2 | 8 | 67*
CN(C)C(=O)C[C@H]1CC[C@H](NS(=O)(=O)c2ccccc2)[C@@H](CO)O1 | -4 | 7 | 52 | 8 | 5
CCC(C(=O)N1CCOCC1)n1nc(C)c2sc3ccccc3c2c1=O (centres undefined) | 2 | 30* | 0 | -9 | 8
Cc1c(C(=O)c2ccc(N(C)C)cc2)c2ccccn2c1CCC#N | -10 | 112* | -4 | -10 | -4
Cc1ccc(CN2CC(=O)N3[C@H](C2)[C@H](c2ccc(-c4ccccc4F)cc2)[C@@H]3CO)cc1 | nt | -4 | -61 | 3 | -5
O=C(c1cccnc1)N1CCCCN2[C@H](CO)[C@@H](c3ccc(C#Cc4cccnc4)cc3)[C@H]2C1 | nt | nt | nt | 10 | 25*
